NALP1 inh: blocks the NALP1 inflammasome reconstituted in yeast; inhibition, % at 10 µM; S. cerevisiae NALP1/ASC/caspase-1 growth, X-gal OD620, 72 h; hit rate 0.61% among 280,000; in the data active means inhibition mostly above about 24%, no sharp cut-off; inactive means mostly below about 32%
A1 inh: inhibitors of the anti-apoptotic protein A1, read as caspase activation | MEF A1-2A-BIM cells, Caspase-Glo 3/7 luminescence, 3 h; percent of clofoctol response, vehicle zero | caspase activation, % (concentration not given with the values) | hit rate 0.066% among 330,000 | AID 2462;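 active means over half of replicate activation scores above 10%, or exactly half above 10 with the replicate mean above 10; inconclusive means replicate mean below 10 yet half the replicates above 10; inactive means over half of replicates below 10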
T cell modulator: T cell immune modulators affecting CD8 T cell-vesicle binding; 2C CD8+ T cell-vesicle binding, flow cytometry; stronger effect = lower value; response (vesicle binding), % at 7 µM; hit rate 0.068% among 330,000;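 active means response, share of CD8 T cells binding vesicles, and their 90th percentile fluorescence all below set limits, cut at about 80% in these data, passing the limit was not always enough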;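 further: values below 100% mean blocked vesicle binding to the CD8+ T cells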
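Assay system – 2C mouse CD8+ T cells · Also added – QL9-loaded Drosophila micro-vesicles · Timing – Cell–vesicle co-incubation 1.5 h at 37 °C, staining 20 min on ice · Signal – flow cytometry of vesicle-bound cells · Measure – percent CD8+ FL2 mean versus row control · Controls – Peptide-free naked vesicles (low) and QL9 vesicles with 0.7% DMSO vehicle (high)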
NLRP3 yeast inh: NALP3 inhibition in yeast. Yeast reconstituted NLRP3/ASC/caspase-1, beta-gal luminescence, 24 h. inhibition, % at 10 µM. hit rate 0.39% among 330,000. AID 2825;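 active means inhibition of 50% or more; inactive means inhibition below 50%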;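 further: plate controls were induced DMSO wells for no effect and uninduced yeast grown without galactose for full effect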
Active calls of the source: *; i = inactive; ? = inconclusive; . = not tested or not shown. An excerpt weighted towards active compounds, which were near 1% of everything screened.

SMILES	NALP1 inh	A1 inh	T cell modulator	NLRP3 yeast inh
CC(=O)N1N=C2/C(=C/c3ccccc3)CCCC2C1c1ccccc1 (stereo not given)	23	1	71*	-2
N=c1n(CC(=O)c2ccc([N+](=O)[O-])cc2)c2ccccc2n1Cc1ccc(Cl)cc1	64*	-1	171	10
CCCCOc1ccc(C(=O)CCN2CCCCC2)cc1	46*	0	228	37
CCN(CC(=O)NCc1cccs1)C(=O)c1cc(S(=O)(=O)N2CCCCC2)ccc1Cl	.	1	475	18
C=CCOc1ccc(C2NC(=S)NC(c3ccccc3)=C2C(C)=O)cc1OC (stereo not given)	2	-1	27*	19
c1ccc(-n2nnnc2-c2cnc(-c3ccncc3)nc2-c2cccs2)cc1	22*	1	351	10
O=C(c1ccccc1)c1ccncc1	5	0	434	0
O=S(=O)(c1ccc(Br)c2ccccc12)N1CCCC1	9	-1	162	-4
COc1cc(/C=C2\SC(=S)N(CCC(=O)Nc3ccccc3)C2=O)cc(OC)c1OC	29*	-1	434	24
CC1CCN(c2nc(CN3CCCCC3)nc3scc(-c4ccccc4)c23)CC1	50*	0	172	8
O=C(c1ccccc1)c1c2c(cc3sc4ccccc4[n+]13)-c1cccc3cccc-2c13	58*	0	483	.
O=C1c2ccccc2C(=O)N1CCCCc1cn(C[C@H]2CC[C@@H]([C@@H]3CC[C@H](Cn4cc(CCCCN5C(=O)c6ccccc6C5=O)nn4)O3)O2)nn1	.	0	326	-8
Cc1cc(C(=O)Nc2cccc(C(=O)O)c2)c(C)o1	0	-9	169	-2
O=C(CC1Sc2ncnn2C1=O)Nc1ccc(Cl)cc1 (stereo not given)	27	0	223	-2
COc1ccc(CCN2CCCC(CN(C)Cc3cc(Cl)c(O)c(OC)c3)C2)cc1 (stereo not given)	-2	1	208	20
COC(=O)C1NC(=O)N2C(C(=O)OC)C(C)(C)S[C@H]12 (stereo not given in full)	.	1	.	-2
O=C(Nc1ccccc1)c1ccc(C(=O)Nc2ccccc2)nc1	9	0	223	15
CC(=O)N1CCN(c2ccc(C(N)=O)cc2[N+](=O)[O-])CC1	32*	2	307	-6
CC1CC(C)(C)N(C(=O)CN2CCN(C)CC2)c2ccccc21 (stereo not given)	32	0	i	12
CC1CCC2C(=O)N(c3ccc(C(=O)Oc4cccc5cccnc45)cc3)C(=O)C2C1 (stereo not given)	71*	0	223	17
Cc1ccc2c(c1)NC(=O)[C@@]1(C)[C@@H](c3ccccc3)[C@H]3COc4ccccc4[C@@H]3N1C2=O	.	2	.	15
COc1ccc(NC(=O)CSC(C)c2nc3ccccc3c(=O)[nH]2)cc1 (stereo not given)	21	0	391	10
CC(C)(C)[C@H]1C=C(C(=O)O)O[C@@H](OCc2ccc(CO)cc2)C1	.	1	168	0
CCCNc1nc(Nc2ccc(C)cc2)nc(N2CCCC2)n1	42*	-1	529	15
CCn1cc(C2=NOC(C(=O)Nc3cc(OC)c(Cl)cc3OC)C2)c(C)n1 (stereo not given)	33*	1	710	15
SMILES	NALP1 inh	A1 inh	T cell modulator	NLRP3 yeast inh
CC1=CC(=O)C(C(C)C)=C/C1=N/OS(=O)(=O)c1ccccc1	12	27*	104	44
Cc1cccc(C(=O)NCCC(=O)Nc2ccc(F)c([N+](=O)[O-])c2)c1	14	2	206	17
O=C(Nc1ccc(O)c2c(=O)cc(-c3cccc(Cl)c3)oc12)c1cccc(Cl)c1	0	15*	633	4
Cc1ccc(/C=C/C(=O)c2ccc([N+](=O)[O-])o2)cc1	.	7.9*	200	14
N#CC12CCCCC1CC1CCCCC1(C#N)N2Cc1ccccn1 (stereo not given)	38*	-1	200	13
COc1ccc(NC(=O)CC2Sc3ncnn3C2=O)cc1 (stereo not given)	95*	1	806	11
NS(=O)(=O)c1ccc(NC(=O)CSc2nnc3n2CCCCC3)cc1	.	0	217	0
Cc1cc(Br)ccc1OCCNCc1ccccc1	29*	-1	183	44
O=C(CC12CC3CC(CC(C3)C1)C2)NCc1ccncc1	7	-1	222	11
Cc1ccc(C2(C(F)(F)F)NC(=O)N3CCN=C3S2)cc1 (stereo not given)	15	0	282	8
c1ccc(-c2cccc(-c3ccccn3)n2)nc1	51*	0	.	47
CCOCCCNC(=O)C1CC(=O)N(CCc2ccc(C)cc2)C1 (stereo not given)	38*	0	86	4
Cc1ccc(NC(=O)CSc2nc(=O)n(CCCN3CCOCC3)c3c2CCCC3)cc1	.	0	382	17
CCSc1nnc(Cc2cc(=O)[nH]c(=O)[nH]2)n1-c1cc(C)ccc1C	28*	0	921	19
Cc1cc(C(=O)Nc2cccc(O)c2)c(C)o1	35*	0	318	2
Cc1nn(Cc2ccccc2)c2c1C(c1ccncc1)C(C#N)=C(N)O2 (stereo not given)	12	-1	497	11
Cc1ccc2c(c1)N(CC(=O)N1CCCCC1)C(=O)C(C)O2 (stereo not given)	11	0	362	17
Clc1ccc(OCCCNCc2ccccc2)c2ccccc12	50*	0	255	32
CCOC(=O)c1c(NC(C)=O)sc2c(OCC(O)CNC(C)(C)C)c(Br)ccc12 (stereo not given)	26*	0	189	15
CCCS(=O)(=O)c1nc(S(=O)(=O)c2ccc(C)cc2)c(N2CCN(CCO)CC2)s1	-6	-1	388	4
Cc1ccsc1/C=C1/NC(=O)N(Cc2ccc(F)cc2)C1=O	34*	-1	171	9
CCOc1ccccc1C(=O)N(Cc1ccc(C)o1)C1CCS(=O)(=O)C1 (stereo not given)	4	0	473	-1
CSc1ccc(CN2CCC(CO)(Cc3ccc(Cl)cc3)CC2)cc1	28*	0	81	31
CCn1c(SCC(=O)NC2CCCC2)nnc1-c1cccnc1	4	0	561	20
CC(OC(=O)C1CSC2(C)CCC(=O)N12)C(=O)Nc1ccc(F)cc1 (stereo not given)	.	0	460	15
SMILES	NALP1 inh	A1 inh	T cell modulator	NLRP3 yeast inh
COc1ccccc1N1CCN(CC(O)COc2ccc3c(c2)OCO3)CC1 (stereo not given)	23*	0	146	3
Cc1nn(CC(=O)N(C)Cc2ccccc2)c(=O)c2cccn12	-21	1	322	11
COc1ccc(C2(CNC(=O)c3ccc(N)cc3)CCCC2)cc1	42*	0	391	9
CC(=O)c1ccc(NC(=O)Oc2ccccc2)cc1	17	-1	172	12
COc1cc(OC)cc(C(=O)O/N=C(\N)c2cccc(C)c2)c1	43*	-1	134	27
CCOC(=O)C1(Cc2cccc(OC)c2)CCCN(C(=O)c2cc(C)oc2C)C1 (stereo not given)	26	1	364	8
CCN(C(=O)CSc1nccc(=O)[nH]1)C1CCCCC1	.	-1	174	8
